Test results reported in paper PMC9287213 (Clinical Pharmacokinetics, 2022).
Like-named read-outs stand apart in the source and are kept apart here.

How the values were obtained:
[1] = type: in vivo, human
Outline: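 Open-label parallel single-dose study; participants grouped by baseline Child-Pugh A, B, C or normal hepatic function. One subcutaneous 5-mg injection. Plasma sampled pre-dose and 8, 12, 24, 48, 72, 96, 168, 336 h post-dose; analyte immunoprecipitated, quantified by high-resolution LC/MS, positive HESI, range 2.00–500.00 ng/mL. Noncompartmental parameters from actual sampling times; geometric mean (geometric CV%); tmax analysed nonparametrically.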

albumin = conditions: in humans; background statement, no reference given; cited from earlier work
[2] = cited from earlier work
[3] = in humans; background statement, no reference given; cited from earlier work
[4] = system: cytochrome P450 enzymes, sulfation, or glucuronidation enzymes; conditions: background statement, no reference given; cited from earlier work
[5] = system: renal or hepatic transporters; conditions: ref data on file, Eli Lilly and Company; cited from earlier work
[6] = hepatic impairment studies; cited from earlier work

| Compound | CL/F ([1]; human, plasma, sc, 5 mg) [mL/min] | Tmax ([1]; human, plasma, sc, 5 mg) [h] | Vd/F ([1]; human, plasma, sc, 5 mg) [L] | half-life ([1]; human, plasma, sc, 5 mg) [h] | CL/F ([1]; human, plasma, sc, 5 mg, CL/F (apparent total body clearance), single 5-mg subcutaneous dose, normal hepatic function, n = 13, geometric mean (geometric CV%), noncompartmental) [mL/min] | VSS/F (apparent volume of distribution at steady state) ([1]; single 5-mg subcutaneous dose, normal hepatic function, n = 13, geometric mean (geometric CV%), noncompartmental) | T1/2 (half-life associated with the terminal rate constant) ([1]; single 5-mg subcutaneous dose, normal hepatic function, n = 13, geometric mean (range), noncompartmental) | bound to albumin (albumin) [%] | decrease in liver fat content compared with insulin degludec ([2]; SURPASS-3 sub-study, 52 weeks) | non-alcoholic steatohepatitis-related biomarkers ([2]; post-hoc analysis of the phase II study, 26 weeks of treatment) | half-life [3] | metabolism via pathways involving cytochrome P450 enzymes, sulfation, or glucuronidation enzymes [4] | substrate for renal or hepatic transporters commonly involved in drug disposition [5] | impact of the severity of hepatic disease status on pharmacokinetics [6] |
| --- | --- | --- | --- | --- | --- | --- | --- | --- | --- | --- | --- | --- | --- | --- |
| CC[C@H](C)[C@H](NC(=O)[C@H](CC(C)C)NC(=O)[C@H](Cc1c[nH]c2ccccc12)NC(=O)[C@H](CCC(N)=O)NC(=O)[C@@H](NC(=O)[C@H](Cc1ccccc1)NC(=O)[C@H](C)NC(=O)[C@H](CCCCNC(=O)COCCOCCNC(=O)COCCOCCNC(=O)CC[C@H](NC(=O)CCCCCCCCCCCCCCCCCCC(=O)O)C(=O)O)NC(=O)[C@H](CCC(N)=O)NC(=O)[C@H](C)NC(=O)[C@@H](NC(=O)[C@H](CCCCN)NC(=O)[C@H](CC(=O)O)NC(=O)[C@H](CC(C)C)NC(=O)C(C)(C)NC(=O)[C@@H](NC(=O)[C@H](CO)NC(=O)[C@H](Cc1ccc(O)cc1)NC(=O)[C@H](CC(=O)O)NC(=O)[C@H](CO)NC(=O)[C@@H](NC(=O)[C@H](Cc1ccccc1)NC(=O)[C@@H](NC(=O)CNC(=O)[C@H](CCC(=O)O)NC(=O)C(C)(C)NC(=O)[C@@H](N)Cc1ccc(O)cc1)[C@@H](C)O)[C@@H](C)O)[C@@H](C)CC)[C@@H](C)CC)C(C)C)C(=O)N[C@@H](C)C(=O)NCC(=O)NCC(=O)N1CCC[C@H]1C(=O)N[C@@H](CO)C(=O)N[C@@H](CO)C(=O)NCC(=O)N[C@@H](C)C(=O)N1CCC[C@H]1C(=O)N1CCC[C@H]1C(=O)N1CCC[C@H]1C(=O)N[C@@H](CO)C(N)=O [Tirzepatide] | 0.822 | 24 | 10.6 | 131 | 0.988 | 10.7 (20) L | 124 (101–158) h | 99.06 | significantly greater decrease | improvement | approximately 5 days | not metabolized | not a substrate | – |
| dulaglutide | – | – | – | – | – | – | – | – | – | – | – | – | – | does not impact |
| semaglutide | – | – | – | – | – | – | – | – | – | – | – | – | – | does not impact |
